How the values were obtained:
[1] = Lipophilicity, log D at pH 7.4; assay type: physicochemical; conditions: buffer
[2] = Inhibition of H+/K+ ATPase in hog gastric mucosa by competitive binding assay; assay type: tissue-based, Sus scrofa
How it was run: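 Competitive binding assay using H+/K+-ATPase prepared from hog gastric mucosa; activity reported as −log IC50.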

[3] = Dissociation constant, pKa of the compound; assay type: physicochemical
How it was run: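 Potentiometric co-solvent titration in 0.15 mol/L KCl over pH 2.0–11.0 at 25 °C. Methanol co-solvent at varying proportions; 0.5 mol/L KOH and HCl as titrants. Aqueous pKa obtained by linear extrapolation to 0% co-solvent (Yasuda–Shedlovsky plot).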

[4] = Lipophilicity, log P of the compound; assay type: physicochemical; conditions: octanol/water

| Structure (SMILES) | logD [1] | Log IC50 [2] | pKa [3] | logP [4] |
| --- | --- | --- | --- | --- |
| Cc1nc2c(N[C@H]3c4ccccc4C[C@@H]3O)cc(C(=O)N(C)C)cn2c1C | 2.82 | -6.3 | 6.24 | 2.85 |
| COCCNC(=O)c1cc(N[C@H]2c3ccccc3C[C@@H]2O)c2nc(C)c(C)n2c1 | 3.41 | -4.7 | 6.01 | 3.43 |
| COc1cccc2c1[C@H](Oc1cc(C(=O)N(C)C)cn3c(C)c(C)nc13)[C@@H](O)C2 | 2.27 | -5.7 | 6.27 | 2.3 |
| CCc1cccc(C)c1CNc1cc(C(N)=O)cn2c(C)c(C)nc12 | 4.93 | -6.2 | 6.1 | 4.95 |
| Cc1nc2c(N[C@H]3c4ccccc4C[C@@H]3O)cc(C(N)=O)cn2c1C | 3.09 | -4.8 | 5.97 | 3.11 |
| CNC(=O)c1cc(N[C@H]2c3ccccc3C[C@@H]2O)c2nc(C)c(C)n2c1 | 3.39 | -5.4 | 5.97 | 3.4 |
| Cc1cccc2c1[C@H](Oc1cc(C(=O)N(C)C)cn3c(C)c(C)nc13)[C@@H](O)C2 | 2.56 | -6.9 | 6.22 | 2.59 |
| Cc1nc2c(O[C@H]3c4ccccc4C[C@@H]3O)cc(C(=O)N(C)C)cn2c1C | 2.16 | -5.7 | 6.21 | 2.2 |
